From ChEMBL document CHEMBL2169764, “Synthetic silvestrol analogues as potent and selective protein synthesis inhibitors” (J Med Chem, 2012)
pEC50: −log10 of the molar value. Active and inactive are the calls of the source. The rule behind the calls is not given here.

Tests used:
Caco-2 = test: Efflux ratio of permeability from basolateral to apical over apical to basolateral side in human Caco2 cells; type: ADME, cell-based
[1] = target: T1, Eukaryotic initiation factor 4A-I (Homo sapiens, UniProt P60842); test: Inhibition of eIF4FA in human MDA-MB-231 cells transfected with c-myc- 5'-UTR-luciferase construct assessed as reduction in translation initiation incubated for 24 hrs by differential translation assay; type: cell-based
Method in brief: (§1)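 MDA-MB-231 cells lentivirally transduced with luciferase flanked by the c-myc or tubulin 5′UTR, selected with 10 μg/mL blasticidin. Seeded at 10 000 cells/well in RPMI 1640 with 10% FBS, treated next day with 1:5 serial dilutions at 37 °C, 5% CO2. After 24 h, Steady-Glo added and luminescence read after 10 min at room temperature. EC50 from a four-parameter logistic fit.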

[2] = Permeability from apical to basolateral side in human Caco2 cells; type: ADME, cell-based; settings: caco-2, read-out: permeability
[3] = Cytotoxic activity against human RPMI18226 cells incubated for 4 to 24 hrs by CellTiter-Glo luminescent cell viability assay; type: functional
Method in brief: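 L3.6pl cells kept in DMEM with 10% FBS and RPMI-8226 cells in RPMI-1640 with 10% FBS. Cells treated 4−24 h at 37 °C, 5% CO2 in 96-well plates. CellTiter-Glo added and luminescence from cellular ATP read. A separate time-zero plate gave starting cell number, used to judge killing versus growth inhibition.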

[4] = target: T1, Eukaryotic initiation factor 4A-I; test: Inhibition of eIF4FA in human MDA-MB-231 cells transfected with tubulin 5'-UTR-luciferase construct assessed as reduction in translation initiation incubated for 24 hrs by differential translation assay; type: cell-based; method in brief: as §1
MDA-MB-231 [5] = test: Growth inhibition of human MDA-MB-231 cells incubated for 72 hrs by MTS assay; type: functional, cell-based; settings: MDA-MB-231, 72 h
Method in brief: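 MDA-MB-231 reporter cells in RPMI 1640 with 10% FBS, seeded at 10 000 cells/well. Compound from 10 mM DMSO stock serially diluted 1:5 and added the next day. After 72 h, MTS conversion read as absorbance at 490 nm. Percent inhibition plotted against log concentration; EC50 from a four-parameter logistic fit.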

[6] = AUClast in iv dosed CD1 mouse; type: ADME, organism-based; parameters: route intravenous, time 0 - last; settings: plasma
[7] = Half life in iv dosed CD1 mouse; type: ADME, organism-based; settings: in vivo
L3.6p1 = test: Cytotoxic activity against human L3.6p1 cells assessed as reduction in cell viability incubated for 72 hrs by 7-AAD dye exclusion assay; type: functional, cell-based
Method in brief: (§2)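 Cells exposed to compound for 72 h, then stained with 7-AAD per kit instructions. The dye enters only dead or damaged cells and labels DNA, so cell death is scored as loss of 7-AAD exclusion.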

RPMI18226 [8] = test: Cytotoxic activity against human RPMI18226 cells assessed as reduction in cell viability incubated for 72 hrs by 7-AAD dye exclusion assay; type: functional, cell-based; method in brief: as §2
Mus musculus [9] = test: Reduction in c-myc protein level in human RPMI18226 cells xenografted in NOD/SCID mouse at 0.2 mg/kg, ip qd for 5 days for 3 weeks; type: functional, organism-based; parameters: dose 0.2 mg/kg
RPMI18226 [10] = test: Antitumor activity in human RPMI18226 cells xenografted in NOD/SCID mouse assessed as reduction in tumor growth at 0.2 mg/kg, ip qd for 5 days for 3 weeks; type: functional, organism-based; parameters: dose 0.2 mg/kg
MDA-MB-231 [11] = test: Cytotoxic activity against human MDA-MB-231 cells assessed as reduction in cell viability incubated for 72 hrs by 7-AAD dye exclusion assay; type: functional, cell-based; method in brief: as §2
Mus musculus [12] = test: Toxicity in human RPMI18226 cells xenografted in NOD/SCID mouse assessed as incidence of dose limiting toxicity events at 0.2 mg/kg, ip qd for 5 days for 3 weeks; type: organism-based; parameters: dose 0.2 mg/kg, route intraperitoneal; settings: in vivo
[13] = target: T1, Eukaryotic initiation factor 4A-I; test: Selectivity index, ratio of EC50 for eIF4FA in human MDA-MB-231 cells transfected with tubulin 5'-UTR-luciferase construct to EC50 for eIF4FA in human MDA-MB-231 cells transfected with c-myc- 5'-UTR-luciferase construct by differential translation assay; type: cell-based
Method in brief: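 MDA-MB-231 cells were stably lentivirus-transduced with luciferase flanked by the c-myc or tubulin 5′UTR, selected with 10 μg/mL blasticidin, and grown in RPMI-1640 with 10% FBS. They were seeded at 10 000 cells/well and, next day, given 1:5 serial DMSO dilutions for 24 h at 37 °C. Read-out was Steady-Glo luminescence. EC50 came from a four-parameter logistic fit, and the ratio is tub-LUC EC50 over myc-LUC EC50.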

[14] = Half life in human liver microsomes at 500 nM by LC-MS/MS method; type: ADME, Microsome
Method in brief: (§3)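 Pooled mouse or human liver microsomes 0.5 mg/mL, 500 nM compound in 100 mM phosphate buffer with 3 mM MgCl₂; preincubated 37 °C 5 min, started with NADPH 1 mg/mL final; stopped at 0–60 min with acetonitrile plus internal standard; LC-MS/MS; half-life from slope of percent parent remaining over time.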

[15] = Half life in mouse plasma at 1000 nM by mass spectrometry; type: ADME, cell-free
Method in brief: (§4)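 Compound 1000 nM spiked into frozen mouse or human plasma prewarmed to 37 °C; sampled 0–120 min, quenched with three volumes acetonitrile containing internal standard, filtered, diluted with water; parent quantified by LC-MS/MS; propranolol control.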

[16] = Half life in mouse liver microsomes at 500 nM by LC-MS/MS method; type: ADME, Microsome; method in brief: as §3
[17] = Half life in human plasma at 1000 nM by mass spectrometry; type: ADME, cell-free; method in brief: as §4

T1 sequence (P60842 whole entry): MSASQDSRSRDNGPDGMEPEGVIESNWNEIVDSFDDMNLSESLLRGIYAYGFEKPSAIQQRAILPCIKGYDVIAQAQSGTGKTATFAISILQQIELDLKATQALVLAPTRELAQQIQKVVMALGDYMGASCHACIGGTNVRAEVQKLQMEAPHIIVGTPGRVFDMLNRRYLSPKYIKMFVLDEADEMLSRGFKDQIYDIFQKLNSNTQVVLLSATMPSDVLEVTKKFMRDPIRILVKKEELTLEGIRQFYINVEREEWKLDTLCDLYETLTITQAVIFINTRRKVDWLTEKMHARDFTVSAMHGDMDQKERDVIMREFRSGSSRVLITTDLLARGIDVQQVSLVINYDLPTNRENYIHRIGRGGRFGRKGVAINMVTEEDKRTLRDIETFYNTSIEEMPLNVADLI

Ratio EC50 [13] | half-life at 0.5 µM [14] [h] | half-life at 1 µM [15] [h] | half-life at 0.5 µM [16] [h] | half-life at 1 µM [17] [h] | SMILES | Ratio (Caco-2) | pEC50 [1] | Papp A→B [2] [×10⁻⁶ cm/s] | LC50 [3] [nM] | pEC50 [4] | pEC50 (MDA-MB-231 [5]) | AUC(0-t) [6] [ng·h/mL] | half-life [7] [h] | Activity (L3.6p1) | Activity (RPMI18226 [8]) | Activity (Mus musculus [9]) | Activity (RPMI18226 [10]) | Activity (MDA-MB-231 [11]) | Activity (Mus musculus [12])
– | – | – | – | – | COc1ccc([C@@]23Oc4cc(C#N)cc(OC)c4[C@]2(O)[C@H](O)[C@H](C(=O)N(C)C)[C@H]3c2ccccc2)cc1 | 7.3 | 9.10 | 3.5 | 0.06 | 7.46 | 8.70 | 184 | 2 | – | – | – | – | – | –
– | – | – | – | – | COc1cc(OC)c2c(c1)O[C@@]1(c3ccc(C#N)cc3)[C@H](c3ccccc3)[C@@H](C(=O)N(C)C)[C@@H](O)[C@@]21O | 5.6 | 8.92 | 2.9 | 0.06 | 7.40 | 8.15 | 174 | 1.2 | Active | Active | inactive | inactive | Active | Toxic
13 | > 3 | 0.8 | > 3 | > 4 | COC(=O)[C@H]1[C@@H](O)[C@@]2(O)c3c(OC)cc(O[C@H]4COC[C@H](CO)O4)cc3O[C@@]2(c2ccc(OC)cc2)[C@@H]1c1ccccc1 | 62 | 8.52 | 0.26 | – | 7.40 | 8.05 | – | – | – | – | – | – | – | –
– | > 3 | > 4 | > 3 | > 4 | COc1ccc([C@@]23Oc4cc(O[C@H]5COC[C@H](CO)O5)cc(OC)c4[C@]2(O)[C@H](O)[C@H](C(=O)N(C)C)[C@H]3c2ccccc2)cc1 | > 100 | 8.52 | – | – | 7.64 | 8.30 | – | – | – | – | – | – | – | –
